Data from ChEMBL document CHEMBL5303300, “EUbOPEN Chemogenomics Library - Multiplex” (2023).
Where “and” joins values, the source holds several entries; their conditions need not be identical. Equal values may be shown once.

Test system: Fibroblast
Assay: Multiplex assay against human fibroblast
Type: toxicity, cell-based
Details: number of replicates 2
Procedure, shortened: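 Per cents of healthy-nucleus cells form the tubulin, mitochondrial-mass and membrane-permeability phenotype values. Live cells were stained at seeding with Hoechst33342, BioTracker Green Microtubule Cytoskeleton Dye, MitoTracker Red and Annexin V Alexa Fluor 680. After compound addition they were imaged on a CQ1 microscope at 37°C and 5% CO2, and CellPathfinder machine-learning gating split them into Hoechst high-intensity objects or normal cells, normal cells into healthy, pyknosed or fragmented nuclei, and pyknosed cells into mitotic or apoptotic.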

[1] = 12 h, 1 µM, compound concentration 1 uM
[2] = 12 h, 10 µM, compound concentration 10 uM
[3] = 24 h, 1 µM, compound concentration 1 uM
[4] = 24 h, 10 µM, compound concentration 10 uM
[5] = 48 h, 1 µM, compound concentration 1 uM
[6] = 48 h, 10 µM, compound concentration 10 uM

C[C@H](N)Cn1ccc2cc(F)c(Cl)cc21.O=C(O)/C=C/C(=O)O
Population Apoptotic (%) [1]: 44% and 40% | Population Fragmented Nuclei (%) [1]: 14% | Population Healthy Nuclei (%) [1]: 74% and 61% | Population Hoechst High Intensity Objects (%) [1]: 0% | Population Membrane Permeable-Phenotype (%) [1]: 5% and 6% | Population Mitochondria Different-Phenotype (%) [1]: 0% and 1% | Population Mitotic Cells (%) [1]: 55% and 60% | Population Normal (%) [1]: 100% | Population Pyknosed Nuclei (%) [1]: 11% and 24% | Population Tubulin-Different-Phenotype (%) [1]: 14% and 11% | Total Cell Count [1]: 252 and 208 | Population Apoptotic (%) [2]: 45% and 37% | Population Fragmented Nuclei (%) [2]: 14% and 22% | Population Healthy Nuclei (%) [2]: 69% and 58% | Population Hoechst High Intensity Objects (%) [2]: 0% | Population Membrane Permeable-Phenotype (%) [2]: 11% and 12% | Population Mitochondria Different-Phenotype (%) [2]: 3% and 6% | Population Mitotic Cells (%) [2]: 54% and 62% | Population Normal (%) [2]: 100% | Population Pyknosed Nuclei (%) [2]: 16% and 19% | Population Tubulin-Different-Phenotype (%) [2]: 24% and 26% | Total Cell Count [2]: 189 and 184 | Population Apoptotic (%) [3]: 42% and 68% | Population Healthy Nuclei (%) [3]: 25% and 72% | Population Hoechst High Intensity Objects (%) [3]: 1% and 0% | Population Mitochondria Different-Phenotype (%) [3]: 2% and 1% | Population Mitotic Cells (%) [3]: 57% and 31% | Population Normal (%) [3]: 98% and 99% | Population Pyknosed Nuclei (%) [3]: 23% and 11% | Total Cell Count [3]: 149 and 256 | Population Apoptotic (%) [4]: 53% and 51% | Population Fragmented Nuclei (%) [4]: 24% and 28% | Population Healthy Nuclei (%) [4]: 63% and 56% | Population Hoechst High Intensity Objects (%) [4]: 0% | Population Membrane Permeable-Phenotype (%) [4]: 4% and 7% | Population Mitochondria Different-Phenotype (%) [4]: 0% and 5% | Population Mitotic Cells (%) [4]: 46% and 48% | Population Normal (%) [4]: 99% and 100% | Population Pyknosed Nuclei (%) [4]: 12% and 14% | Population Tubulin-Different-Phenotype (%) [4]: 23% and 28% | Total Cell Count [4]: 208 | Population Apoptotic (%) [5]: 65% and 56% | Population Fragmented Nuclei (%) [5]: 18% and 21% | Population Healthy Nuclei (%) [5]: 67% and 59% | Population Hoechst High Intensity Objects (%) [5]: 0% | Population Membrane Permeable-Phenotype (%) [5]: 4% and 5% | Population Mitochondria Different-Phenotype (%) [5]: 0% and 1% | Population Mitotic Cells (%) [5]: 34% and 43% | Population Normal (%) [5]: 100% and 99% | Population Pyknosed Nuclei (%) [5]: 13% and 18% | Population Tubulin-Different-Phenotype (%) [5]: 7% and 9% | Total Cell Count [5]: 258 and 233 | Population Apoptotic (%) [6]: 60% and 65% | Population Fragmented Nuclei (%) [6]: 33% and 30% | Population Healthy Nuclei (%) [6]: 58% and 60% | Population Hoechst High Intensity Objects (%) [6]: 0% | Population Membrane Permeable-Phenotype (%) [6]: 4% and 6% | Population Mitochondria Different-Phenotype (%) [6]: 0% and 1% | Population Mitotic Cells (%) [6]: 40% and 35% | Population Normal (%) [6]: 99% | Population Pyknosed Nuclei (%) [6]: 7% and 9% | Population Tubulin-Different-Phenotype (%) [6]: 22% and 18% | Total Cell Count [6]: 255 and 217

CS(=O)(=O)c1ccc(C(=O)Nc2cc(F)cc(COc3ccc(Br)cc3CN3CC[C@H](O)C3)c2)c(Cl)c1.O=CO
Population Apoptotic (%) [1]: 47% and 46% | Population Healthy Nuclei (%) [1]: 54% and 67% | Population Mitotic Cells (%) [1]: 52% and 53% | Population Pyknosed Nuclei (%) [1]: 32% and 19% | Total Cell Count [1]: 177 and 249 | Population Apoptotic (%) [2]: 54% and 58% | Population Fragmented Nuclei (%) [2]: 16% and 19% | Population Healthy Nuclei (%) [2]: 51% and 54% | Population Mitotic Cells (%) [2]: 45% and 41% | Population Pyknosed Nuclei (%) [2]: 31% and 26% | Total Cell Count [2]: 197 and 232 | Population Apoptotic (%) [3]: 56% and 57% | Population Fragmented Nuclei (%) [3]: 17% and 22% | Population Healthy Nuclei (%) [3]: 55% and 57% | Population Mitotic Cells (%) [3]: 43% and 42% | Population Pyknosed Nuclei (%) [3]: 26% and 20% | Total Cell Count [3]: 195 and 268 | Population Fragmented Nuclei (%) [4]: 18% | Population Healthy Nuclei (%) [4]: 57% and 54% | Population Mitotic Cells (%) [4]: 9% and 16% | Population Pyknosed Nuclei (%) [4]: 23% and 22% | Total Cell Count [4]: 187 and 243 | Population Apoptotic (%) [5]: 76% | Population Fragmented Nuclei (%) [5]: 21% | Population Healthy Nuclei (%) [5]: 57% and 61% | Population Mitotic Cells (%) [5]: 21% and 23% | Population Pyknosed Nuclei (%) [5]: 20% and 14% | Total Cell Count [5]: 201 and 289 | Population Apoptotic (%) [6]: 97% | Population Fragmented Nuclei (%) [6]: 17% and 19% | Population Healthy Nuclei (%) [6]: 54% | Population Mitotic Cells (%) [6]: 2% and 7% | Population Pyknosed Nuclei (%) [6]: 28% and 25% | Total Cell Count [6]: 144 and 211

COCCN1CCN(CCn2ccc(Nc3ncc4c(n3)-c3c(nn(C)c3-c3ccccc3)C[C@H]4C)n2)CC1
Population Apoptotic (%) [1]: 48% and 20% | Population Fragmented Nuclei (%) [1]: 9% and 8% | Population Healthy Nuclei (%) [1]: 73% and 72% | Population Hoechst High Intensity Objects (%) [1]: 0% | Population Membrane Permeable-Phenotype (%) [1]: 4% and 8% | Population Mitochondria Different-Phenotype (%) [1]: 0% and 1% | Population Mitotic Cells (%) [1]: 51% and 79% | Population Normal (%) [1]: 100% | Population Pyknosed Nuclei (%) [1]: 16% and 19% | Population Tubulin-Different-Phenotype (%) [1]: 16% and 12% | Total Cell Count [1]: 202 and 275 | Population Apoptotic (%) [2]: 32% and 46% | Population Fragmented Nuclei (%) [2]: 13% and 20% | Population Healthy Nuclei (%) [2]: 57% and 61% | Population Hoechst High Intensity Objects (%) [2]: 0% | Population Membrane Permeable-Phenotype (%) [2]: 12% and 5% | Population Mitochondria Different-Phenotype (%) [2]: 2% | Population Mitotic Cells (%) [2]: 67% and 53% | Population Normal (%) [2]: 99% | Population Pyknosed Nuclei (%) [2]: 29% and 18% | Population Tubulin-Different-Phenotype (%) [2]: 58% and 32% | Total Cell Count [2]: 222 and 175 | Population Apoptotic (%) [3]: 51% and 44% | Population Fragmented Nuclei (%) [3]: 10% and 11% | Population Healthy Nuclei (%) [3]: 72% and 69% | Population Hoechst High Intensity Objects (%) [3]: 0% | Population Membrane Permeable-Phenotype (%) [3]: 5% and 4% | Population Mitochondria Different-Phenotype (%) [3]: 0% | Population Mitotic Cells (%) [3]: 48% and 55% | Population Normal (%) [3]: 99% | Population Pyknosed Nuclei (%) [3]: 16% and 19% | Population Tubulin-Different-Phenotype (%) [3]: 14% and 10% | Total Cell Count [3]: 188 and 271 | Population Apoptotic (%) [4]: 57% and 51% | Population Fragmented Nuclei (%) [4]: 13% and 16% | Population Healthy Nuclei (%) [4]: 59% and 64% | Population Hoechst High Intensity Objects (%) [4]: 1% and 0% | Population Membrane Permeable-Phenotype (%) [4]: 7% and 3% | Population Mitochondria Different-Phenotype (%) [4]: 4% and 5% | Population Mitotic Cells (%) [4]: 42% and 48% | Population Normal (%) [4]: 98% and 100% | Population Pyknosed Nuclei (%) [4]: 27% and 19% | Population Tubulin-Different-Phenotype (%) [4]: 53% and 29% | Total Cell Count [4]: 201 and 173 | Population Apoptotic (%) [5]: 52% and 60% | Population Fragmented Nuclei (%) [5]: 10% and 12% | Population Healthy Nuclei (%) [5]: 74% and 72% | Population Hoechst High Intensity Objects (%) [5]: 0% | Population Membrane Permeable-Phenotype (%) [5]: 6% and 4% | Population Mitochondria Different-Phenotype (%) [5]: 0% | Population Mitotic Cells (%) [5]: 48% and 39% | Population Normal (%) [5]: 100% and 99% | Population Pyknosed Nuclei (%) [5]: 14% and 15% | Population Tubulin-Different-Phenotype (%) [5]: 12% and 6% | Total Cell Count [5]: 171 and 271 | Population Apoptotic (%) [6]: 63% and 46% | Population Fragmented Nuclei (%) [6]: 16% and 15% | Population Healthy Nuclei (%) [6]: 65% and 66% | Population Hoechst High Intensity Objects (%) [6]: 0% | Population Membrane Permeable-Phenotype (%) [6]: 8% and 6% | Population Mitochondria Different-Phenotype (%) [6]: 3% and 8% | Population Mitotic Cells (%) [6]: 36% and 53% | Population Normal (%) [6]: 99% | Population Pyknosed Nuclei (%) [6]: 18% and 17% | Population Tubulin-Different-Phenotype (%) [6]: 43% and 17% | Total Cell Count [6]: 201 and 161
